We go through 13 compounds from ChEMBL document CHEMBL2046273, “3-Hydroxy-1H-quinazoline-2,4-dione derivatives as new antagonists at ionotropic glutamate receptors: molecular modeling and pharmacological studies” (Eur J Med Chem, 2012).

pIC50, pKi: −log10 of the molar value. Calls of active or inactive are those of the source. The rule behind the calls is not given here.

One assay concerns the target Glutamate NMDA receptor. The assay is described as follows: Displacement of [3H]glycine from NMDA receptor in rat cortical synaptical membrane. The class given is cell membranes.
Assay [1] in a line: Displacement of [3H]AMPA from AMPA receptor in rat cortical synaptical membrane. The class given is cell membranes.
Assay [2] can be described thus: Displacement of [3H]kainate from high affinity kainate receptor in rat cortical membrane. The format is cell membranes.
The target in assay [3] is Glutamate NMDA receptor (Rattus norvegicus) (UniProt P35439+Q00959+Q00960+Q00961+Q62645+Q8VHN2+Q9R1M7). Nature of the assay: Displacement of [3H]glycine from NMDA receptor in rat cortical synaptical membrane at 100 uM. The class given is cell membranes. The essentials: (§1)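 Rat cortical membranes, test compound at 100 µM single concentration. Diluted in buffer from a 1 mM stock in 50% DMSO. Result given as percent inhibition of specific radioligand binding. Determinations were done in triplicate, 3–4 separate experiments.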

Assay [4] in a line: Antagonist activity at AMPA receptor in mouse cortical wedge assessed as inhibition of S-AMPA-induced membrane depolarization by electrophysiological assay. The format is functional.
For assay [5], the species on record is Mus musculus. Nature of the assay: Antagonist activity at NMDA receptor in mouse cortical wedge assessed as inhibition of NMDA-induced membrane depolarization at 10 uM by electrophysiological assay. The class given is functional. The essentials:
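Mouse cortical wedge preparation; antagonism measured as inhibition of depolarization evoked by NMDA, with test compound at 10 µM.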

Assay [6] can be described thus: Neuroprotective activity in organotypic Wistar rat hippocampal CA1 region slices assessed as protection from oxygen-deprivation-induced neuronal damage at 30 uM dosed during 30 mins insult and subsequent 24 hrs recovery period by propidium iodide staining-based fluorescence analysis (reference value: 57 +/- 8%). The format is functional.
The species entered for assay [7] is Rattus norvegicus. Nature of the assay: Displacement of [3H]kainate from kainate receptor in rat cortical membrane at 100 uM. The format is cell membranes. The essentials: as §1
The nature of assay [8]: Antagonist activity at NMDA receptor in mouse cortical wedge assessed as inhibition of NMDA-induced membrane depolarization by electrophysiological assay. The class given is functional.
The species entered for assay [9] is Rattus norvegicus. Nature of the assay: Displacement of [3H]AMPA from AMPA receptor in rat cortical synaptical membrane at 100 uM. The class given is cell membranes. The essentials:
as §1

Assay [10] in a line: Neuroprotective activity in organotypic Wistar rat hippocampal CA1 region slices assessed as protection from oxygen-deprivation-induced neuronal damage at 1 uM dosed during 30 mins insult and subsequent 24 hrs recovery period by propidium iodide staining-based fluorescence analysis (reference value: 57 +/- 8%). The format is functional.
The test system of assay [11] is Mus musculus. Nature of the assay: Anticonvulsant activity in Swiss albino mouse assessed as protection from PTZ-induced seizures at 30 mg/kg, po administered 30 mins before PTZ challenge measured after 30 mins. The class given is functional. Put shortly:
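Male Swiss albino mice (23–30 g), housed 15 per cage, 23 ± 1 °C, 12 h light/dark. Test drug dispersed in 1% sodium carboxymethylcellulose and given orally in 10 ml/kg. PTZ given 90 mg/kg s.c. 30 min later. Clonic generalized convulsions scored over 30 min, expressed as % protection.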

Assay [12] in a line: Antagonist activity at kainate receptor in Wistar rat acute hippocampal CA1 region slices assessed as reduction in field excitatory postsynaptic potential amplitude at basal conditions at 5 uM by electrophysiological analysis. The class given is functional. The following applies: Hippocampus.
The nature of assay [13]: Antagonist activity at kainate receptor in Wistar rat acute hippocampal CA1 region slices assessed as reduction of kainate-induced field excitatory postsynaptic potential suppression at 1 uM by electrophysiological analysis relative to untreated pre-drug level (reference value: 52.1 +/- 15.3%). On the set-up: scale not given: the % may be the effect or the level left. The class given is functional, Hippocampus.

Assay [14] can be described thus: Antagonist activity at kainate receptor in Wistar rat acute hippocampal CA1 region slices assessed as reduction in field excitatory postsynaptic potential amplitude at basal conditions at 1 uM by electrophysiological analysis. The class given is functional. Conditions: Hippocampus.
In assay [15] the test system is Hippocampus. Nature of the assay: Neuroprotective activity in Wistar rat hippocampal CA1 region assessed as change in field excitatory postsynaptic potential at basal conditions at 1 to 5 uM by electrophysiological analysis. The format is functional, tissue-based.
The test system of assay [16] is Hippocampus. The assay is described as follows: Neuroprotective activity in Wistar rat acute hippocampal CA1 region assessed as protection from oxygen glucose deprivation-induced anoxia depolarization at 1 uM administered 15 mins before and during 7 mins oxygen-deprivation challenge. The class given is functional, tissue-based. The essentials: (§2)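 Acute rat hippocampal slices superfused with aCSF, compound in DMSO (final under 0.001%). Applied 15 min before and during 7-min OGD. Anoxic depolarization recorded in CA1 as negative DC voltage shift, with loss of fepsp followed on reperfusion with oxygenated glucose-containing aCSF. n = 3 (1 µM) or 6 (5 µM).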

In assay [17] the test system is Hippocampus. Nature of the assay: Neuroprotective activity in Wistar rat acute hippocampal CA1 region slices assessed as protection from oxygen glucose deprivation-induced anoxic depolarization at 5 uM administered 15 mins before and during 7 mins oxygen glucose deprivation challenge. The class given is functional. Put shortly:
as §2

Regarding `Nc1cc2c(=O)n(O)c(=O)[nH]c2cc1C(F)(F)F`, the pKi (at Glutamate NMDA receptor; in assay [1]) was 5.21 in each case. In assay [2], this compound showed a pIC50 of 4.49.

As to `NS(=O)(=O)c1cccc2c1c([N+](=O)[O-])cc1nc(O)c(O)nc12` [NBQX], the Imax in [3] came to 3%. Besides, the negative-log IC50 (pIC50) in assay [4] is 6.70; in assay [2], 5.15. For the same compound, the inhibition entry in the assay listed under Mus musculus [5] is “inactive”. Besides, in [6], the Activity was 20%. Besides, the pKi in assay [1] is 7.15.

Regarding `O=C(O)c1cc(O)c2c(Cl)cc(Cl)cc2n1`, the Imax in the assay filed under Rattus norvegicus [7] came out at 8%; in the assay listed under Rattus norvegicus [9], 5%. Besides, the pIC50 in assay [8] is 5.33; in assay [4] it was 4.28. The pKi at Glutamate NMDA receptor was 7.10.

At Glutamate NMDA receptor, `O=c1[nH]c2cc(C(F)(F)F)c(-n3cnnc3)cc2c(=O)n1O` gave a pKi of 5.19. For the same compound, the figures for the Activity (in assay [10]; with Mus musculus [11]) were 29% and 65.5%, respectively.

Take `O=C(O)c1ccccc1C(=O)Nc1cc2c(=O)n(O)c(=O)[nH]c2cc1Cl`: the inhibition at 5 µM in assay [12] came to 39.6%. The Activity in [13] was 85.8%; in the assay with Hippocampus [17], 92.2%. Besides, the inhibition at 1 µM in [14] was 19.2%. Moreover, the result in the assay on Hippocampus [15] was Active. Further, in the assay on Hippocampus [16], the result was inactive.

For the compound `O=c1[nH]c2cc(C(F)(F)F)c(-n3cccc3)cc2c(=O)n1O`, the values for the Imax (in the assay filed under Rattus norvegicus [7]; in assay [3]) were 10% and 32%, respectively. In addition, the negative-log Ki (pKi) in assay [1] was 3.90.

Take `O=C(O)c1ccccc1C(=O)Nc1cc2c(=O)n(O)c(=O)[nH]c2cc1C(F)(F)F`: the Imax in assay [3] came to 10%; in the assay listed under Rattus norvegicus [9], 8%. In [2], the pIC50 was 4.60.

Turning to `O=c1[nH]c2cc(C(F)(F)F)c([N+](=O)[O-])cc2c(=O)n1O`, the results for the pKi (at Glutamate NMDA receptor; in [1]) were 5.89 and 6.59, respectively. In assay [2], this compound gave a pIC50 of 5.15.

On to `O=c1[nH]c2cc(Cl)c([N+](=O)[O-])cc2c(=O)n1O`, for which the pKi on Glutamate NMDA receptor was 5.96; in assay [1], 5.89. This compound gave a pIC50 in assay [2] of 4.72.

On to `O=Cc1ccn(-c2cc3c(=O)n(O)c(=O)[nH]c3cc2C(F)(F)F)c1`, for which the pIC50 in assay [8] is 5.15; in assay [4] it was 5.82; in assay [2], 5.38. The values for the pKi (on Glutamate NMDA receptor; in assay [1]) were 6.10 and 6.14, respectively.

Consider `COn1c(=O)[nH]c2cc(C(F)(F)F)c(-n3cnnc3)cc2c1=O`, for which the results for the Imax (in the assay listed under Rattus norvegicus [7]; in [3]) were 0% and 21%, respectively. Further, in [1], the pKi is 4.70.

Take `O=c1[nH]c2cc(C(F)(F)F)ccc2c(=O)n1O`: the pKi on Glutamate NMDA receptor was 6.07; in assay [1], 5.32. In assay [2], this compound had a pIC50 of 4.42.

As to `O=C(O)c1ccn(-c2cc3c(=O)n(O)c(=O)[nH]c3cc2C(F)(F)F)c1`, the pIC50 is below 4.30 in [8], 5.54 in assay [4] and 4.76 in assay [2]. Moreover, the pKi was 5.29 at Glutamate NMDA receptor and 6.34 in [1].
